In ChEMBL document CHEMBL1125605 (1991) one finds MIC, minimum cytotoxic concentration (morphology alteration) and CC50 (50% cell growth inhibitory concentration) data, which are given here for two molecules.

≈ marks a conversion by molar mass, not a printed value. Some results are limits rather than exact numbers.

What all share (assay type): functional
Assay [1] has as its system HEL. Kind of assay: Concentration required to inhibit TK-VZV (YSR) induced cytopathogenicity in HEL cells by 50%. Conditions: Homo sapiens.
Assay [2] relates to HEL. Kind of assay: Concentration required to inhibit CMV (Davis) induced cytopathogenicity in HEL cells by 50%. Conditions: Homo sapiens.
In assay [3] the test system is E6SM. The assay can be described thus: Concentration required to inhibit HSV-2(lyons) induced cytopathogenicity in E6SM cells by 50%. Conditions: Homo sapiens.
In assay [4] the test system is E6SM. The assay can be described thus: Concentration required to cause a microscopically detectable alteration of normal cell morphology in E6SM cells. Conditions: Homo sapiens; read-out: MIC. Put shortly:
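Uninfected E6SM human embryonic skin-muscle fibroblasts were exposed to compound and examined under the microscope. The value is the minimum concentration that caused a detectable alteration of normal cell morphology.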

Assay [5] has as its system HEL. The assay can be described thus: Concentration required to inhibit VZV (YS) induced cytopathogenicity in HEL cells by 50%. Conditions: Homo sapiens.
The test system of assay [6] is E6SM. The assay can be described thus: oncentration required to inhibit VV induced cytopathogenicity in E6SM cells by 50%. Conditions: Homo sapiens.
The test system of assay [7] is E6SM. The assay can be described thus: Concentration required to inhibit HSV-1 (KOS) induced cytopathogenicity in E6SM cells by 50%. Conditions: Homo sapiens.
The subject of assay [8] is E6SM. The assay can be described thus: Concentration required to inhibit HSV-1 (F) induced cytopathogenicity in E6SM cells by 50%. Conditions: Homo sapiens.
The test system of assay [9] is E6SM. The assay can be described thus: Concentration required to inhibit TK-HSV-1 (VMW1837) induced cytopathogenicity in E6SM cells by 50%. Conditions: Homo sapiens.
The subject of assay [10] is HEL. Kind of assay: Concentration required to inhibit VZV (oka) induced cytopathogenicity in HEL cells by 50%. Conditions: Homo sapiens.
The test system of assay [11] is HEL. The assay can be described thus: Concentration required to cause 50% reduction in HEL cell growth. Conditions: Homo sapiens; read-out: MIC. Put shortly:
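Cytotoxicity was measured as inhibition of growth of HEL human embryonic lung fibroblasts. The value is the compound concentration that reduced cell growth by 50%.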

The subject of assay [12] is E6SM. The assay can be described thus: Concentration required to inhibit TK-HSV-1 (B2006) induced cytopathogenicity in E6SM cells by 50%. Conditions: Homo sapiens.
In assay [13] the test system is HEL. Kind of assay: Concentration required to inhibit TK-VZV (07-1) induced cytopathogenicity in HEL cells by 50%. Conditions: Homo sapiens.
In assay [14] the test system is HEL. Kind of assay: Concentration required to inhibit CMV (AD-169) induced cytopathogenicity in HEL cells by 50%. Conditions: Homo sapiens.
In assay [15] the test system is E6SM. The assay can be described thus: Concentration required to inhibit HSV-2(196) induced cytopathogenicity in E6SM cells by 50%. Conditions: Homo sapiens.
For assay [16], the system named is E6SM. Kind of assay: Concentration required to inhibit VSV induced cytopathogenicity in E6SM cells by 50%. Conditions: Homo sapiens. Put shortly: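 Antiviral assay in E6SM human embryonic skin-muscle fibroblasts, with cells infected by vesicular stomatitis virus (VSV) in microtiter plates. Virus-induced cytopathogenicity is assessed. The value is the compound concentration that reduces VSV-induced cytopathogenicity by 50%.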

Assay [17] deals with E6SM. The assay can be described thus: Concentration required to inhibit HSV-2(G) induced cytopathogenicity in E6SM cells by 50%. Conditions: Homo sapiens.
Assay [18] deals with E6SM. Kind of assay: Concentration required to inhibit HSV-1 (McIntyre) induced cytopathogenicity in E6SM cells by 50%. Conditions: Homo sapiens.

In the case of `O=c1[nH]c(=O)n([C@H]2C[C@H](O)[C@@H](CO)O2)cc1-c1ccc(Cl)o1`, the MIC is over 100 µg/mL in [1]; over 100 µg/mL in [2]; 150 µg/mL (≈ 456 µM) in assay [3]; 3 µg/mL (≈ 9.13 µM) in assay [5]; 45 µg/mL (≈ 137 µM) in assay [6]; 0.2 µg/mL (≈ 0.608 µM) in [7]. Also, the MIC is 0.2 µg/mL (≈ 0.608 µM) in assay [8]; 150 µg/mL (≈ 456 µM) in assay [9]; 2.5 µg/mL (≈ 7.61 µM) in assay [10]; 150 µg/mL (≈ 456 µM) in assay [12]; over 100 µg/mL in assay [13]; over 100 µg/mL in assay [14]. The MIC in [15] is 150 µg/mL (≈ 456 µM); in assay [16], over 200 µg/mL; in assay [17] it was 150 µg/mL (≈ 456 µM); in assay [18], 0.4 µg/mL (≈ 1.22 µM). In addition, the minimum cytotoxic concentration (morphology alteration) in assay [4] was over 400 µg/mL. The CC50 (50% cell growth inhibitory concentration) in assay [11] was 105 µg/mL (≈ 319 µM).

For the molecule `O=c1[nH]c(=O)n([C@H]2C[C@H](O)[C@@H](CO)O2)cc1-c1ccc(Br)o1`, the MIC in assay [1] was over 100 µg/mL; in [2], over 100 µg/mL; in assay [3], 300 µg/mL (≈ 804 µM); in assay [5], 3 µg/mL (≈ 8.04 µM); in [6], 70 µg/mL (≈ 188 µM); in assay [7] it was 0.15 µg/mL (≈ 0.402 µM). The MIC in [8] is 0.1 µg/mL (≈ 0.268 µM); in [10], 3 µg/mL (≈ 8.04 µM); in assay [12] it was 100 µg/mL (≈ 268 µM); in assay [13], over 100 µg/mL; in [14], over 100 µg/mL; in assay [15], 150 µg/mL (≈ 402 µM). Besides, the MIC in assay [16] was over 200 µg/mL; in [17], 150 µg/mL (≈ 402 µM); in [18], 0.2 µg/mL (≈ 0.536 µM). Also, the minimum cytotoxic concentration (morphology alteration) in [4] is over 400 µg/mL. Further, the CC50 (50% cell growth inhibitory concentration) in [11] worked out at 125 µg/mL (≈ 335 µM).
